Reference: paper PMC3556274 (Bioconjugate chemistry, 2012)
Non-standard residues stand in square brackets, D forms with d. Residues, ends and D or L forms follow the SMILES beside them. *: point of attachment. DTPA = O=C(O)CN(CCN(CC(=O)O)CC(=O)O)CCN(CC(=O)O)CC(=O)*; Orn = NCCC[C@H](N)C(=O)O; 2Furoyl = O=C(c1ccco1)*

What was measured:
PAR2 [1] = target: T1, PAR2 (Homo sapiens, UniProt P55085); assay type: binding; conditions: 16HBE14o- cells, against 300 nM 2-f-LIGRLO-dtpa
T1 sequence (P55085 26-397): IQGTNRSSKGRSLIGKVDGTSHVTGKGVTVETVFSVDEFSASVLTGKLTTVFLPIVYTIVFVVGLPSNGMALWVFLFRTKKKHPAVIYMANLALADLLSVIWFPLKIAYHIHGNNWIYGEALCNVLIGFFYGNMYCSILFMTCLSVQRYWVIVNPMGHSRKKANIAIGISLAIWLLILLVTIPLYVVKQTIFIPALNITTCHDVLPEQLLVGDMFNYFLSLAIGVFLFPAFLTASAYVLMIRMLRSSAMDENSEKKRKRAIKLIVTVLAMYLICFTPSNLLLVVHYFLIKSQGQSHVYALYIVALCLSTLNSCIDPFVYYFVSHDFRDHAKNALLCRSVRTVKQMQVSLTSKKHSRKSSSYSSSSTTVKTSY
Outline: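 Live 16HBE14o- cells grown to confluence (37°C, 5% CO2) on BSA/collagen I/fibronectin-coated 96-well plates. Cells were blocked 75 min in 2% BSA in HEPES-buffered HBSS pH 7.4, then given 45 min at 25°C with 300 nM Eu-DTPA-labelled PAR2 agonist plus competitor at 1 nM–600 µM. Three EDTA/Tween/BSA washes followed, then DELFIA enhancement for 40–45 min. Eu TRF read at ex 340/em 615 nm with 400 µs delay. Apparent IC50 from n ≥ 3 per concentration in ≥2 independent plates.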

PAR2 [2] = target: T1, PAR2; assay: xCELLigence Real Time Cell Analyzer; assay type: cell-based; conditions: 16HBE14o- cells
[3] = test system: control vector-transfected (kNRK) rat kidney cells; assay: Ca2+ signaling in control vector-transfected kNRK cells; assay type: cell-based
Outline: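 Kirsten virus-transformed normal rat kidney cells (low PAR2 expression) transfected with control vector were run alongside PAR2-transfected kNRK cells. [Ca2+]i was imaged by digital microscopy as for the bronchial epithelial cells, scoring the percentage of cells responding within the 3 min run. Comparison was to matched control, n ≥ 4.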

PAR2 [4] = target: T1, PAR2; assay: Ca2+ signaling by digital imaging microscopy in 16HBE14o- cells; assay type: cell-based; conditions: 5 µM
Outline: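 Human bronchial epithelial 16HBE14o- cells (high PAR2 expression) imaged by digital microscopy for [Ca2+]i changes in individual cells over a 3 min run after agonist addition. Concentration response 0.5–25 µM. Read-out: time course of [Ca2+]i rise and percentage of cells in the field responding within 3 min. Each concentration had 3–9 experiments.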

PAR2 [5] = target: T1, PAR2; assay: MAPK signaling, immunoblot of pERK/tERK; assay type: cell-based; conditions: 16HBE14o- cells, 5 min exposure, concentration response 1-10 µM
Outline: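 16HBE14o- cells exposed 5 min to test compound at 1–10 µM. ERK1/2 phosphorylation measured by immunoblot as pERK relative to total ERK. Values were compared with matching HBSS control.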

competition for PAR2 binding (in words) (PAR2 [1])	Molecule	concentration that stimulated a maximum Cell Index (PAR2 [2]; RTCA) [µM]	agonist properties in the RTCA physiological response assay (PAR2 [2]; acute (10 min) and long-term (4 h) time points)	percentage of cells with Ca2+ signaling ([3]; 2.5 µM)	percentage of cells with Ca2+ signaling ([3]; 5 µM)	time to initial increase in [Ca2+]i (PAR2 [4]) [s]	concentration inducing a significant increase in pERK/tERK compared with control (PAR2 [5]) [µM]	concentration of peak (maximum) pERK/tERK activation (PAR2 [5]) [µM]
displayed limited binding	3-indoleacetyl-LIGRL-NH2 [3-ia-LIGRL]	–	–	–	–	–	–	–
–	CC[C@H](C)[C@H](NC(=O)[C@H](CC(C)C)NC(=O)c1ccco1)C(=O)NCC(=O)N[C@@H](CCCNC(=N)N)C(=O)N[C@@H](CC(C)C)C(=O)N[C@@H](CCCNC(=O)CN(CCN(CCN(CC(=O)O)CC(=O)O)CC(=O)O)CC(=O)O)C(N)=O [2-f-LIGRLO-dtpa, 2-furoyl-LIGRLO-(diethylenetriaminepentaacetic acid)-NH2] (2Furoyl-LIGRL[Orn](DTPA)-NH2)	2.5	full agonist properties	0.42% ± 0.42	2.98% ± 0.09	≤ 30	2.5	10
